In ChEMBL document CHEMBL3232859, “Absolute configuration of (13R)- and (13S)-labdane diterpenes coexisting in Ageratina jocotepecana” (2014):
Values after ≈ are worked out from the molar mass of the structure shown. Active and inactive are the calls of the source. The rule behind the calls is not given here.

How the values were obtained:
Staphylococcus aureus = experiment: Antibacterial activity against Staphylococcus aureus assessed as growth inhibition after 18 hrs by agar diffusion method; assay type: functional
Method in brief: (§1)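 MIC by agar diffusion: ethanolic solutions, starting at a maximum of 0.01 mg/μL with successive 2-fold dilutions; 6 μL aliquots deposited on solidified agar; inhibition zone diameter read after 18 h incubation at 37 °C. Cefotaxime positive control, EtOH negative control.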

Escherichia coli = experiment: Antibacterial activity against Escherichia coli assessed as growth inhibition at 0.01 mg/uL after 18 hrs by agar diffusion method; assay type: functional, organism-based
Method in brief: (§2)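 Single-concentration agar diffusion screen: 6 μL aliquots of ethanolic solutions of pure compounds (0.01 mg/μL) deposited on solidified agar; inhibition zone diameter measured after 18 h incubation at 37 °C.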

Klebsiella pneumoniae = experiment: Antibacterial activity against Klebsiella pneumoniae assessed as growth inhibition at 0.01 mg/uL after 18 hrs by agar diffusion method; assay type: functional, organism-based; method in brief: as §2
Bacillus subtilis = experiment: Antibacterial activity against Bacillus subtilis assessed as growth inhibition after 18 hrs by agar diffusion method; assay type: functional; method in brief: as §1

SMILES	MIC (Staphylococcus aureus) [µg/mL]	growth inhibition (GI) (Escherichia coli)	growth inhibition (GI) (Klebsiella pneumoniae)	MIC (Bacillus subtilis) [µg/mL]
CC1=CC[C@H]2C(C)(C)CCC[C@]2(C)[C@H]1CC[C@H](C)CC(=O)O	780 (≈ 2.54 mM)	inactive	inactive	150 (≈ 0.489 mM)
C[C@H](CC[C@@H]1[C@@]2(C)CCCC(C)(C)[C@@H]2CC[C@@]1(C)O)CC(=O)O	2340 (≈ 7.21 mM)	inactive	inactive	1560 (≈ 4.81 mM)
CC1=CC[C@H]2C(C)(C)CCC[C@]2(C)[C@H]1CC/C(C)=C\C(=O)O	10000 (≈ 32.8 mM)	inactive	inactive	1000 (≈ 3.28 mM)
CO/N=C(\C(=O)N[C@@H]1C(=O)N2C(C(=O)O)=C(COC(C)=O)CS[C@H]12)c1csc(N)n1 [CEFOTAXIME]	130 (≈ 0.285 mM)			12500 (≈ 27.4 mM)
